Source: ChEMBL document CHEMBL2424590, “4-[18F]Fluoro-m-hydroxyphenethylguanidine: a radiopharmaceutical for quantifying regional cardiac sympathetic nerve density with positron emission tomography” (J Med Chem, 2013)

Key:
Blood [1] = test: Biodistribution in Sprague-Dawley rat blood at 20 to 120 uCi, iv after 5 mins by gamma counting analysis; type: ADME, organism-based; conditions: in vivo
Method in brief: (§1)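 Sprague-Dawley rats (280–330 g), 2 male and 2 female per time point (5, 30, 60, 120 min), under light isoflurane, received a tail-vein bolus of 20–120 μCi tracer in 0.05–0.10 mL isotonic 60 mM sodium phosphate, pH 5.4. Tissues were weighed and gamma-counted. Decay-corrected dpm/g was normalized to injected dpm per kg body weight (%ID·kg/g).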

Blood [2] = test: Biodistribution in Sprague-Dawley rat blood at 20 to 120 uCi, iv after 30 mins by gamma counting analysis; type: ADME, organism-based; conditions: in vivo, 0.5 h; method in brief: as §1
Testes [3] = test: Biodistribution in Sprague-Dawley rat testes at 20 to 120 uCi, iv after 5 mins by gamma counting analysis; type: ADME, organism-based, Testis; conditions: in vivo
Method in brief: (§2)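 Male and female rats (2 per sex per time point, 280–330 g) under light isoflurane given tail-vein bolus of 20–120 μCi tracer in 0.05–0.10 mL isotonic 60 mM sodium phosphate, pH 5.4. Tissues sampled at 5, 30, 60 or 120 min, weighed and gamma-counted. Decay-corrected dpm per gram normalised to injected dpm and body weight, given as %ID·kg/g.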

Rattus norvegicus [4] = test: Biodistribution in Sprague-Dawley rat stomach at 20 to 120 uCi, iv after 30 mins by gamma counting analysis; type: ADME, organism-based; conditions: in vivo, 0.5 h; method in brief: as §2
[5] = Drug uptake in rhesus macaque monkey liver at 5 to 6 mCi, iv after 90 mins by PET analysis; type: ADME, organism-based, Macaca mulatta; conditions: in vivo, 1.5 h
Heart [6] = test: Biodistribution in Sprague-Dawley rat heart at 20 to 120 uCi, iv after 5 mins by gamma counting analysis; type: ADME, organism-based; conditions: in vivo; method in brief: as §1
Rattus norvegicus [7] = test: Biodistribution in Sprague-Dawley rat eyeballs at 20 to 120 uCi, iv after 60 mins by gamma counting analysis; type: ADME, organism-based, Eyeball of camera-type eye; conditions: in vivo, 1 h; method in brief: as §1
[8] = Drug uptake in rhesus macaque monkey adrenal glands 5 to 6 mCi, iv after 90 mins by PET analysis; type: ADME, organism-based, Macaca mulatta, Adrenal gland; conditions: in vivo, 1.5 h
Adrenal [9] = test: Biodistribution in Sprague-Dawley rat adrenal at 20 to 120 uCi, iv after 120 mins by gamma counting analysis; type: ADME, organism-based, Adrenal tissue; conditions: in vivo, 2 h; method in brief: as §1
Plasma = test: Metabolic stability in rhesus macaque monkey plasma assessed as retention time of [18F]-2-fluoro-5-(2-guanidinoethyl)phenyl hydrogen sulfate at 5 to 6 mCi, iv by RP-HPLC analysis; type: ADME, organism-based, Macaca mulatta; conditions: in vivo
Method in brief: (§3)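 Six venous samples (1.5–2.0 mL; typically 1, 2, 4, 10, 30, 60 min) drawn during the monkey PET scan into heparin and centrifuged 1 min at 12000 × g. Plasma deproteinised with HClO₄ (final 0.4 N), spun, neutralised with KOH to pH 7.0–7.5 and filtered twice (0.22 μm). Analysed by reverse-phase HPLC (10% EtOH in 60 mM NaH₂PO₄, pH 5.4, 1.0 mL/min) with NaI(Tl) radiodetection. Decay-corrected intact fraction per sample; T1/2 is the time at which 50% of plasma activity is metabolite.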

Ovary [10] = test: Biodistribution in Sprague-Dawley rat ovary at 20 to 120 uCi, iv after 5 mins by gamma counting analysis; type: ADME, organism-based, Female gonad; conditions: in vivo
Method in brief: (§4)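 Sprague-Dawley rats (280–330 g) under light isoflurane received a tail-vein bolus of 20–120 μCi tracer in 0.05–0.10 mL isotonic 60 mM sodium phosphate, pH 5.4. Sampling was at 5, 30, 60 or 120 min. […] were weighed and gamma-counted. Decay-corrected dpm/g was normalized to injected dpm per kg body weight (%ID·kg/g).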

Kidney [11] = test: Biodistribution in Sprague-Dawley rat kidney at 20 to 120 uCi, iv after 30 mins by gamma counting analysis; type: ADME, organism-based; conditions: in vivo, 0.5 h; method in brief: as §1
Heart [12] = test: Biodistribution in Sprague-Dawley rat heart at 20 to 120 uCi, iv after 30 mins by gamma counting analysis; type: ADME, organism-based; conditions: in vivo, 0.5 h; method in brief: as §1
Heart [13] = test: Biodistribution in Sprague-Dawley rat heart at 20 to 120 uCi, iv after 120 mins by gamma counting analysis; type: ADME, organism-based; conditions: in vivo, 2 h; method in brief: as §1
Testes [14] = test: Biodistribution in Sprague-Dawley rat testes at 20 to 120 uCi, iv after 60 mins by gamma counting analysis; type: ADME, organism-based, Testis; conditions: in vivo, 1 h; method in brief: as §2
Testes [15] = test: Biodistribution in Sprague-Dawley rat testes at 20 to 120 uCi, iv after 120 mins by gamma counting analysis; type: ADME, organism-based, Testis; conditions: in vivo, 2 h; method in brief: as §2
Bone = test: Biodistribution in Sprague-Dawley rat bone at 20 to 120 uCi, iv after 5 mins by gamma counting analysis; type: ADME, organism-based, Bone element; conditions: in vivo; method in brief: as §1
[16] = Half life in Sprague-Dawley rat heart sympathetic neurons at 2 uCi/mL administered as infusion by gamma counting analysis; type: ADME, tissue-based; conditions: sympathetic neuron
Method in brief: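 Isolated working rat hearts perfused with 54 μM corticosterone in all perfusates to block uptake-2. Tracer infused at <10 nM total mass for 10 min to measure neuronal uptake rate (mL/min/g wet), then switched to normal perfusate to follow clearance over 2 h.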

Rattus norvegicus [17] = test: Biodistribution in Sprague-Dawley rat eyeballs at 20 to 120 uCi, iv after 30 mins by gamma counting analysis; type: ADME, organism-based, Eyeball of camera-type eye; conditions: in vivo, 0.5 h; method in brief: as §1
Kidney [18] = test: Biodistribution in Sprague-Dawley rat kidney at 20 to 120 uCi, iv after 5 mins by gamma counting analysis; type: ADME, organism-based; conditions: in vivo; method in brief: as §1
Lung = test: Biodistribution in Sprague-Dawley rat lung at 20 to 120 uCi, iv after 30 mins by gamma counting analysis; type: ADME, organism-based; conditions: in vivo, 0.5 h; method in brief: as §1
Blood [19] = test: Biodistribution in Sprague-Dawley rat blood at 20 to 120 uCi, iv after 60 mins by gamma counting analysis; type: ADME, organism-based; conditions: in vivo, 1 h; method in brief: as §1
Ovary [20] = test: Biodistribution in Sprague-Dawley rat ovary at 20 to 120 uCi, iv after 60 mins by gamma counting analysis; type: ADME, organism-based, Female gonad; conditions: in vivo, 1 h; method in brief: as §4
Brain [21] = test: Biodistribution in Sprague-Dawley rat brain at 20 to 120 uCi, iv after 30 mins by gamma counting analysis; type: ADME, organism-based; conditions: in vivo, 0.5 h; method in brief: as §1
Testes [22] = test: Biodistribution in Sprague-Dawley rat testes at 20 to 120 uCi, iv after 30 mins by gamma counting analysis; type: ADME, organism-based, Testis; conditions: in vivo, 0.5 h; method in brief: as §2
Adrenal [23] = test: Biodistribution in Sprague-Dawley rat adrenal at 20 to 120 uCi, iv after 5 mins by gamma counting analysis; type: ADME, organism-based, Adrenal tissue; conditions: in vivo; method in brief: as §1
[24] = Half life in rhesus macaque monkey plasma at 5 to 6 mCi, iv by RP-HPLC analysis; type: ADME, organism-based, Macaca mulatta; method in brief: as §3
Rattus norvegicus [25] = test: Biodistribution in Sprague-Dawley rat uterus at 20 to 120 uCi, iv after 60 mins by gamma counting analysis; type: ADME, organism-based; conditions: in vivo, 1 h; method in brief: as §2
Ovary [26] = test: Biodistribution in Sprague-Dawley rat ovary at 20 to 120 uCi, iv after 120 mins by gamma counting analysis; type: ADME, organism-based, Female gonad; conditions: in vivo, 2 h; method in brief: as §4
Rattus norvegicus [27] = test: Biodistribution in Sprague-Dawley rat eyeballs at 20 to 120 uCi, iv after 5 mins by gamma counting analysis; type: ADME, organism-based, Eyeball of camera-type eye; conditions: in vivo; method in brief: as §1
Brain [28] = test: Biodistribution in Sprague-Dawley rat brain at 20 to 120 uCi, iv after 120 mins by gamma counting analysis; type: ADME, organism-based; conditions: in vivo, 2 h; method in brief: as §1
[29] = Drug uptake in rhesus macaque monkey myocardium at 0.1 mCi after 10 to 30 mins by gamma counting analysis; type: ADME, Macaca mulatta; conditions: in vivo
[30] = Drug metabolism in rhesus macaque monkey spinal column assessed as fluorine-18 level at 5 to 6 mCi, iv after 90 mins by sagittal PET analysis; type: ADME, organism-based, Macaca mulatta; conditions: in vivo, 1.5 h
Muscle tissue = test: Biodistribution in Sprague-Dawley rat muscle at 20 to 120 uCi, iv after 120 mins by gamma counting analysis; type: ADME, organism-based; conditions: in vivo, 2 h; method in brief: as §1
Pancreas = test: Biodistribution in Sprague-Dawley rat pancreas at 20 to 120 uCi, iv after 30 mins by gamma counting analysis; type: ADME, organism-based; conditions: in vivo, 0.5 h; method in brief: as §1

## N=C(N)NCCc1ccc([18F])c(O)c1
Blood [1]
  Drug uptake: 0.062 %ID·kg/g
Blood [2]
  Drug uptake: 0.022 %ID·kg/g
Testes [3]
  Drug uptake: 0.018 %IDKg/g
Rattus norvegicus [4]
  Drug uptake: 0.11 %IDKg/g
[5]
  Drug uptake: Not Active
Heart [6]
  Drug uptake: 0.746 %IDKg/g
Rattus norvegicus [7]
  Drug uptake: 0.041 %IDKg/g
[8]
  Drug uptake: Active
Adrenal [9]
  Drug uptake: 0.133 %IDKg/g
Plasma
  Retention_time: 8.2 min
Ovary [10]
  Drug uptake: 0.194 %IDKg/g
Kidney [11]
  Drug uptake: 0.183 %IDKg/g
Heart [12]
  Drug uptake: 0.602 %IDKg/g
Heart [13]
  Drug uptake: 0.347 %IDKg/g
Testes [14]
  Drug uptake: 0.008 %IDKg/g
Testes [15]
  Drug uptake: 0.004 %IDKg/g
Bone
  Drug uptake: 0.06 %ID·kg/g
[16]
  t1/2: > 24 h
Rattus norvegicus [17]
  Drug uptake: 0.04 %IDKg/g
Kidney [18]
  Drug uptake: 1.398 %IDKg/g
Lung
  Drug uptake: 0.136 %IDKg/g
Blood [19]
  Drug uptake: 0.016 % ID/g
Ovary [20]
  Drug uptake: 0.142 %IDKg/g
Brain [21]
  Drug uptake: 0.003 %IDKg/g
Testes [22]
  Drug uptake: 0.01 %IDKg/g
Adrenal [23]
  Drug uptake: 0.203 %IDKg/g
[24]
  half-life: 2.5 min
Rattus norvegicus [25]
  Drug uptake: 0.112 %IDKg/g
Ovary [26]
  Drug uptake: 0.129 %IDKg/g
Rattus norvegicus [27]
  Drug uptake: 0.039 %IDKg/g
Brain [28]
  Drug uptake: 0.001 %IDKg/g
[29]
  SUV: 1.2
[30]
  Drug metabolism: Active
Muscle tissue
  Drug uptake: 0.015 % ID/g
Pancreas
  Drug uptake: 0.145 %IDKg/g
